From article PMC11844196 (Journal of Experimental Pharmacology, 2025)

What was measured:
MCF7 cells = assay: Cell morphology after treatment; type: cell-based, human
MDA-MB-231 cells = assay: PrestoBlue cytotoxicity assay; type: cell-based; settings: Homo sapiens, MDA-MB-231, 24 h, read-out: IC50 Value MDA-MB-231
In short: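 Cells plated at 10,000 cells/well and incubated 24 h at 37°C, 5% CO2. MCF 10A were grown in MEBM to 70–80% confluency. Treated for 24 h with eight concentrations (250, 125, 62.5, 31.25, 15.625, 7.8125, 3.9, 1.95 µg/mL) in three parallel experiments, with cisplatin as positive control.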

CC[C@H](CC[C@@H](C)[C@H]1CC[C@H]2[C@@H]3CC=C4C[C@@H](O)CC[C@]4(C)[C@H]3CC[C@]12C)C(C)C [β-sitosterol]
Cell morphology (apoptosis signs) (MCF7 cells): cell blebbing indicative of apoptotic process
IC50 (MDA-MB-231 cells): > 250 µg/mL
